Measurements taken from ChEMBL document CHEMBL2169883, “Design, synthesis, and structure-activity relationship of N-arylnaphthylamine derivatives as amyloid aggregation inhibitors” (J Med Chem, 2012).

How the values were obtained:
[1] = Inhibition of amyloid beta (1 to 42) aggregation after 24 hrs by Thioflavin-T fluorescence assay
Summary of the method: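 Nonaggregate Aβ1-42 (44 μM working solution) was then added, and plates were agitated at 37 °C for 24 h. Read-out used 10 μM ThT in Na2HPO4 pH 6.5 (ex 450/em 486 nm), in triplicate; IC50 came from % residual aggregate dose-response.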

[2] = Cmax in mouse brain at 25 mg/kg, sc; assay type: ADME, organism-based; parameters: dose 25 mg/kg, route subcutaneous
Summary of the method: (§1)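 Mice received 25 mg/kg sc in ethanol/PEG-400/saline (10:40:50). Trunk blood and brain were collected at 0–240 min. Plasma and brain homogenate were solid-phase extracted and quantified by RP-HPLC (UV 224 nm, internal standard), n = 3. Cmax and tmax were read directly from the data; brain and plasma AUCt were calculated by the linear trapezoidal rule to give the brain/plasma ratio.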

Mus musculus [3] = assay: Toxicity in mouse assessed as incidence of discomfort at 25 mg/kg, sc; assay type: organism-based; parameters: dose 25 mg/kg, route subcutaneous; conditions: in vivo
Mus musculus [4] = assay: Toxicity in mouse assessed as incidence of side effect at 25 mg/kg, sc; assay type: organism-based; parameters: dose 25 mg/kg, route subcutaneous; conditions: in vivo
[5] = Ratio of drug level from brain to plasma in mouse at 25 mg/kg, sc; assay type: ADME, organism-based; parameters: dose 25 mg/kg, route subcutaneous; conditions: read-out: BPR; summary of the method: as §1
[6] = Tmax in mouse brain at 25 mg/kg, sc; assay type: ADME, organism-based; parameters: dose 25 mg/kg, route subcutaneous; summary of the method: as §1
in vivo = conditions: rat, brain/plasma, po, 16 mg/kg
[7] = Ratio of drug level from brain to plasma in rat administered via intranasal route; assay type: ADME; conditions: inhaled or intranasal, read-out: BPR

Row | SMILES | IC50 ([1]; read-out: IC50) [µM] | also measured
1 | COc1ccccc1Nc1ccc(OC)c2ccccc12 | > 5 | –
2 | O=C(O)c1ccc(Nc2ccc3ccccc3c2O)cc1 | 2.6 | –
3 | COC(=O)c1ccc(Nc2ccc(OC)c3ccccc23)cc1 | – | IC50 [1]: ND(Insoluble)
4 | COc1c(Nc2ccc(I)cc2)ccc2ccccc12 | > 5 | –
5 | COC(=O)c1ccc(Nc2ccc3ccccc3c2OC)cc1 | > 20 | –
6 | COc1c(Nc2ccc(C(=O)O)cc2)ccc2ccccc12 | > 20 | –
7 | CSc1ccc(Nc2ccc(N(C)C)c3ccccc23)cc1 | 2.2 | –
8 | O=C(O)c1ccc(Nc2ccc(O)c3ccccc23)cc1 | 57.4 | –
9 | COc1ccc(I)cc1Nc1ccc(OC)c2ccccc12 | > 5 | –
10 | O=S(=O)(c1ccc(O)cc1)c1ccc(O)c2ccccc12 | > 100 | –
11 | COc1c(Nc2ccccc2)ccc2ccccc12 | 33.6 | –
12 | COc1ccc(Nc2ccccc2)c2ccccc12 | – | IC50 [1]: ND(Insoluble)
13 | COc1ccc(Nc2ccc(OC)c3ccccc23)cc1 | 5.6 | Cmax [2]: 410 ng/mL; Activity (Mus musculus [3]): Non-toxic; Activity (Mus musculus [4]): Non-toxic; Kp [5]: 2; Tmax [6]: 1 h
14 | COC(=O)c1ccc(Nc2cccc3ccccc23)cc1 | > 20 | –
15 | O=C(O)c1ccccc1Nc1ccc(CCCc2ccc(Cl)c(Cl)c2)cc1 | 1 | –
16 | OCc1ccc(Nc2ccc(O)c3ccccc23)cc1 | – | IC50 [1]: ND(Unstable)
17 | Fc1ccc(Nc2ccc(F)c3ccccc23)cc1 | > 30 | –
18 | O=C(O)c1cc2ccccc2c(Cc2c(O)c(C(=O)O)cc3ccccc23)c1O [PAMOIC ACID] | 38.2 | –
19 | COC(=O)c1ccc(Nc2ccc3ccccc3c2O)cc1 | – | IC50 [1]: ND(Insoluble)
20 | O=C(O)c1ccccc1Nc1ccc(CCc2ccc(Cl)c(Cl)c2)cc1 | 2 | –
21 | Oc1ccc(Nc2ccc(O)c3ccccc23)cc1 | 1 | –

Row | SMILES | IC50 ([1]; read-out: IC50) [µM] | also measured
22 | COc1ccc(Nc2ccc([N+](=O)[O-])c3ccccc23)cc1 | 2.7 | –
23 | Oc1ccc(Sc2ccc(O)c3ccccc23)cc1 | 10.9 | –
24 | CSc1ccc(Nc2ccc(F)c3ccccc23)cc1 | > 5 | –
25 | O=C(O)c1ccccc1Nc1c(O)ccc2ccccc12 | 14.1 | –
26 | O=C(O)c1ccc(Nc2cccc3ccccc23)cc1 | > 100 | –
27 | COC(=O)c1ccc(Nc2ccc(O)c3ccccc23)cc1 | 5.1 | –
28 | COc1ccc(Sc2ccc(OC)c3ccccc23)cc1 | – | IC50 [1]: ND(Insoluble)
29 | O=C1c2ccccc2C(=O)c2c(O)c(O)cc(Nc3ccc(S(=O)(=O)O)cc3)c21 | 1.1 | –
30 | Oc1ccc2ccccc2c1Nc1c(O)ccc2ccccc12 | – | IC50 [1]: ND(Unstable)
31 | COc1ccc(S(=O)(=O)c2ccc(OC)c3ccccc23)cc1 | – | IC50 [1]: ND(Insoluble)
32 | Oc1c(Nc2ccccc2)ccc2ccccc12 | 2.4 | –
33 | COC(=O)c1ccccc1Nc1c(OC)ccc2ccccc12 | > 5 | –
34 | COc1ccc(Nc2ccc(C(=O)O)cc2)c2ccccc12 | > 60 | –
35 | O=C(O)c1c(Nc2ccc(CCc3ccc(Cl)c(Cl)c3)cc2)cccc1C(F)(F)F | 0.1 | –
36 | Cl.Nc1c2c(nc3ccccc13)CCCC2.O | – | Kp (in vivo): 5
37 | Oc1ccc(Nc2ccccc2)c2ccccc12 | 5.4 | –
38 | O=C(O)c1cc(Nc2ccc(O)c3ccccc23)ccc1O | 46.1 | –
39 | COc1ccc2ccccc2c1Nc1c(OC)ccc2ccccc12 | 5.7 | –
40 | COC(=O)c1ccccc1Nc1c(O)ccc2ccccc12 | > 20 | –
41 | COc1ccc(Nc2ccc(OC)c3ccccc23)cc1C(=O)O | > 80 | –
42 | CCN(C)C(=O)Oc1cccc([C@H](C)N(C)C)c1 [RIVASTIGMINE] | – | Kp [7]: 3
